Data from PMC3217094 (DNA repair, 2011).
“And” between values parts separate entries of the source, which are not always exact repeats. Identical values can stand only once. Like-named read-outs stand apart in the source and are kept apart here. Blank lines part the entries; values can stand above or below the molecule they belong to. {FAM} = fluorescein (FAM) label

What was measured:
AGT [1] = molecular target: T1, AGT (Homo sapiens, UniProt P16455); assay: DNA alkyltransferase assay; type: biochemical
T1 sequence (P16455 with tags, fused parts or gaps limits assumed): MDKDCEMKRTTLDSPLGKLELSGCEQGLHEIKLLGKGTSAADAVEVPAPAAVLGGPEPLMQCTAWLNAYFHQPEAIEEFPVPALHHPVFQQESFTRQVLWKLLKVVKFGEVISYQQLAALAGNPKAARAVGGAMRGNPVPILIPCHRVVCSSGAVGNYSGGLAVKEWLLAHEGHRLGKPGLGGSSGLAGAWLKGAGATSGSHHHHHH

benzyl-AGT [2] = molecular target: T2, benzyl-AGT (Homo sapiens, UniProt P16455, A204H/G205H/N207H/P202H/P203H/R206H); assay: Mobility shift titration of 32P-labeled 24-mer DNA with benzyl-AGT; type: binding; conditions: AGT modified with O^6-benzylguanine
T2 sequence (P16455 with tags, fused parts or gaps): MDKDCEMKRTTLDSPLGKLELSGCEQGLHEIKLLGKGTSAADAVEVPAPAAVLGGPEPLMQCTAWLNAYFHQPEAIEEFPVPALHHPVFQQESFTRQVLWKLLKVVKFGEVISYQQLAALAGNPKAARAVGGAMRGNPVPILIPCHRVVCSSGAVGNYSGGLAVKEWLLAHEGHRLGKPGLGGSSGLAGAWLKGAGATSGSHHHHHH

AGT [3] = molecular target: T1, AGT; assay: Sedimentation equilibrium analysis of AGT-DNA complexes; type: binding; conditions: mean ± SEM for ≥3 determinations, 4°C
AGT [4] = molecular target: T1, AGT; conditions: AGT binding single-stranded DNA; for Hill coefficient (n) from anisotropy measurements / Hill coefficient (n) from intensity measurements: 4°C; for Ka from anisotropy measurements: apparent association constant
AGT [5] = molecular target: T1, AGT; assay: Binding of free dye to AGT detected by fluorescence anisotropy
Outline: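 Each step equilibrated 1 h at 4°C before reading anisotropy, with emission intensity also recorded. Fractional saturation Y = (A − A0)/(Amax − A0), where A0 is dye without protein and Amax the saturated complex, plotted against AGT concentration.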

AGT [6] = molecular target: T1, AGT; assay: Mobility shift assay: inhibition of AGT DNA binding; conditions: IC50 for inhibition of DNA binding
benzyl-AGT [7] = molecular target: T2, benzyl-AGT; assay: Binding of FAM to benzyl-AGT detected by fluorescence anisotropy
[8] = molecular target: T3, O6-alkylguanine-DNA alkyltransferase (AGT, MGMT) (human, UniProt P16455 1-201); assay: fluorescence anisotropy
[9] = molecular target: T3, O6-alkylguanine-DNA alkyltransferase …; assay: fluorescence anisotropy; remark: listed apart in the source
[10] = molecular target: T3, O6-alkylguanine-DNA alkyltransferase …; assay: fluorescence anisotropy; remark: listed apart in the source
[11] = molecular target: T3, O6-alkylguanine-DNA alkyltransferase …; assay: fluorescence anisotropy; remark: listed apart in the source

Molecule: Nc1nc(OCc2ccccc2)c2nc[nH]c2n1 [O^6-benzylguanine]
residual AGT activity in DNA repair after treatment (AGT [1]; AGT modified with O^6-benzylguanine (37°C, 50mM Tris, pH 7.6, 1mM EDTA, 5 mM DTT)): < 1%
DNA binding of treated AGT (benzyl-AGT [2]): fully-competent in DNA binding
apparent stoichiometry n of DNA binding (benzyl-AGT [2]; duplex 24mer DNA): 5.5 ± 0.2

Molecule: 3′-(FAM)-26-mer Oligo F: 5′- AGTCAGTCAGTCAGTCAGTCAGTCAG(FAM) -3′ (DNA AGTCAGTCAGTCAGTCAGTCAGTCAG; DNA, 3' {FAM}, backbone not given here)
Stoichiometry of saturated AGT-DNA complex (AGT [3]): 6.38 ± 0.21
Hill coefficient (n) from anisotropy measurements (AGT [4]): 2.13 ± 0.14
Hill coefficient (n) from intensity measurements (AGT [4]): 3.33 ± 0.27
Ka from anisotropy measurements (AGT [4]): 3.30 ± 0.12 × 10^5 M^−1

Molecule: 5′-(FAM)-26-mer Oligo F: 5′- (FAM)AGTCAGTCAGTCAGTCAGTCAGTCAG -3′ (DNA AGTCAGTCAGTCAGTCAGTCAGTCAG; DNA, 5' {FAM}, backbone not given here)
Stoichiometry of saturated AGT-DNA complex (AGT [3]): 6.59 ± 0.20
Hill coefficient (n) from anisotropy measurements (AGT [4]): 2.02 ± 0.17
Hill coefficient (n) from intensity measurements (AGT [4]): 2.92 ± 0.62
Ka from anisotropy measurements (AGT [4]): 3.33 ± 0.15 × 10^5 M^−1

Kd (AGT [5]; Kd, apparent, from fluorescence anisotropy data, single-site (1:1) fit, unmodified AGT, 4°C, no DNA): 13 µM and 12.7 µM
IC50 (AGT [6]; duplex 24mer 0.17μM, AGT 3.9μM, 20°C): 76.3 µM
IC50 (AGT [6]; electrophoretic analysis, approximate value): ~76 µM
concentration sufficient to completely inhibit AGT activity (AGT [1]): 1.8 mM
Kd (benzyl-AGT [7]): 82.2 µM
Molecule: O=C(O)c1ccc(C(=O)O)c(-c2c3ccc(=O)cc-3oc3cc(O)ccc23)c1 [FAM, 6-Carboxyfluorescein]
apparent binding affinity K (Ka) (AGT [5]; fluorescence anisotropy, Eq. 5 with n = 1, 4°C): 7.84 ± 0.24 × 10^4 M^−1 and 7.8 × 10^4 M^−1

Molecule: O=S(=O)(O)c1cccc2c(-c3ccc(Nc4ccccc4)c4c(S(=O)(=O)O)cccc34)ccc(Nc3ccccc3)c12 [Bis-ANS, 4,4′-bis(phenylamino)-[1,1′-Binaphthalene]-5,5′-disulfonic acid]
Kd (AGT [5]): 33.1 µM
IC50 (AGT [1]): 48.6 µM

Molecule: Unmodified 16-mer Oligo A: 5′- AGT CAG TCA GTC AGT C -3′ (DNA AGTCAGTCAGTCAGTC; unmodified DNA)
Stoichiometry of saturated AGT-DNA complex (AGT [3]): 3.86 ± 0.08

Molecule: Cc1ccc2c(c1)sc(-c1ccc(N(C)C)cc1)[n+]2C [ThT, Thioflavin T]
IC50 (AGT [1]): 217 µM

Molecule: Unmodified 26-mer: 5′- AGTCAGTCAGTCAGTCAGTCAGTCAG -3′ (DNA AGTCAGTCAGTCAGTCAGTCAGTCAG; unmodified DNA)
Stoichiometry of saturated AGT-DNA complex (AGT [3]): 5.89 ± 0.07

Molecule: Nc1nc2c(ncn2[C@@H]2O[C@H](COP(=O)(O)O)[C@@H](O)[C@H]2O)c(=O)[nH]1 [5′-GMP, guanosine 5′ monophosphate]
IC50 (AGT [1]): 34.6 µM

Molecule: AGTCAGTCAGTCAGTC (ssDNA) [3'-FAM-Oligo A]
Ka [8]: 282000 M⁻¹

Molecule: AGTCAGTCAGTCAGTCAGTCAGTCAG (ssDNA) [5'-FAM-Oligo F]
Ka [9]: 333000 M⁻¹

Molecule: AGTCAGTCAGTCAGTCAGTCAGTCAG (ssDNA) [3'-FAM-Oligo F]
Ka [10]: 330000 M⁻¹

Molecule: AGTCAGTCAGTCAGTC (ssDNA) [5'-FAM-Oligo A]
Ka [11]: 295000 M⁻¹
